Test results reported in ChEMBL document CHEMBL3526089, “Selective mechanism-based inactivation of CYP3A4 by CYP3cide (PF-04981517) and its utility as an in vitro tool for delineating the relative roles of CYP3A4 versus CYP3A5 in the metabolism of drugs” (Drug Metab Dispos, 2012).

Assays:
Type in all cases: ADME
CYP2C9 = CYP2C9 (Homo sapiens, UniProt P11712); experiment: Time dependent inhibition of human CYP2C9 diclofenac 4'-hydroxylase activity assessed as decrease in enzyme activity at 100 uM preincubated for 30 mins by IC25-shift assay; settings: probe diclofenac (4'-hydroxylation)
CYP2C9, sequence (P11712 whole entry): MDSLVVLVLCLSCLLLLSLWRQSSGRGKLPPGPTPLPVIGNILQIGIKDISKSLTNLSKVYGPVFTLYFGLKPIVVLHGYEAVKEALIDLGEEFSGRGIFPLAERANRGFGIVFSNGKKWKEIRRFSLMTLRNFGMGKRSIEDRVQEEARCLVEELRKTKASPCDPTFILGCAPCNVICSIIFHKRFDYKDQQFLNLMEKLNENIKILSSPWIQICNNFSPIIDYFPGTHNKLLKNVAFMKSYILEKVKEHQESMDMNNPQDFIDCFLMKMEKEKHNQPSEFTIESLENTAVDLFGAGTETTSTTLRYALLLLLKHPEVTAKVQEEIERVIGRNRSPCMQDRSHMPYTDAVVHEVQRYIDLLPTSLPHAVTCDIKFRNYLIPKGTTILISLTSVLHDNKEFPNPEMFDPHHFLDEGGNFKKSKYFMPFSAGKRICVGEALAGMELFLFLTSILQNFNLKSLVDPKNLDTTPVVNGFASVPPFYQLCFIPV
How it was run: (§1)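 IC25-shift assay. Pooled HLMs or recombinant CYP3A4/3A5/3A7 were preincubated 30 min at 37°C with CYP3cide, with or without NADPH (1.3 mM) (N=2). Mixture diluted 10-fold into probe substrate (~KM) at 37°C. Metabolites analysed by LC/MS/MS. Readout: % decrease in activity vs control.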

CYP2D6 = CYP2D6 (Homo sapiens, UniProt P10635); experiment: Time dependent inhibition of human CYP2D6 dextromethorphan O-demethylase activity assessed as decrease in enzyme activity at 100 uM preincubated for 30 mins by IC25-shift assay; settings: probe dextromethorphan (O-demethylation); how it was run: as §1
CYP2D6, sequence (P10635 whole entry): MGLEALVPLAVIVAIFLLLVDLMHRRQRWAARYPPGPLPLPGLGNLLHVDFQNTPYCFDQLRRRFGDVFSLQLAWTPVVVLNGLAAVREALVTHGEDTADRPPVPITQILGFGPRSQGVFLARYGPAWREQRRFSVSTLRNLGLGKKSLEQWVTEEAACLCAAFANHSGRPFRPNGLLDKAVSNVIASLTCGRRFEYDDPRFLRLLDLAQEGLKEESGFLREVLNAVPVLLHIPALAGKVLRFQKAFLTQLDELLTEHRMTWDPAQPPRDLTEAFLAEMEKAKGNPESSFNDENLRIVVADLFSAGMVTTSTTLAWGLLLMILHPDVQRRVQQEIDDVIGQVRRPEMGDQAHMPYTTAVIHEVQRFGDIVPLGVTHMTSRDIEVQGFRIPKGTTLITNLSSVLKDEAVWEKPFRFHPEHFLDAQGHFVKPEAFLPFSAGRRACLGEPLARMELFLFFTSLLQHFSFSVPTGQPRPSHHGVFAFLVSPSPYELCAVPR

CYP3A4 = CYP3A4 (Homo sapiens, UniProt P08684); experiment: Time dependent inhibition of midazolam 1'-hydroxylase activity of human recombinant CYP3A4 harboring human P450 oxidoreductase and b5 assessed as decrease in enzyme activity at 0.050 uM preincubated for 30 mins by IC25-shift assay; settings: recombinant CYP3A4 with human P450 oxidoreductase and b5, probe midazolam (1'-hydroxylation); how it was run: as §1
CYP3A4, sequence (P08684 whole entry): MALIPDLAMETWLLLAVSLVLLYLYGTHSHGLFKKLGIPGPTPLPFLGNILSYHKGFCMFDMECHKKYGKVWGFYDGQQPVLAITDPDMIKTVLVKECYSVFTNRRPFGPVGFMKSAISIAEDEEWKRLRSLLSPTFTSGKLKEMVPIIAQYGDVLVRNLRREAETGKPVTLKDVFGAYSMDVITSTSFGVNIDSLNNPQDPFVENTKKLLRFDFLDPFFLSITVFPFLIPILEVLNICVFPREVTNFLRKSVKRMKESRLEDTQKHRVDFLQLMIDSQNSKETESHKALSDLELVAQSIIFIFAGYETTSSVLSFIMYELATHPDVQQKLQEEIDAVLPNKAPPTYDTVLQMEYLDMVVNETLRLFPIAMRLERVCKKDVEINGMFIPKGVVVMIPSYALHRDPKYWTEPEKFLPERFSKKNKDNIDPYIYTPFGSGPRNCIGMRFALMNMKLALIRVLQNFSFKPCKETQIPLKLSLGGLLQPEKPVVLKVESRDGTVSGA

Cytochrome P450 3A4 = Cytochrome P450 3A4 (Homo sapiens, UniProt P08684); experiment: Inhibition of midazolam 1'-hydroxylase activity of human recombinant CYP3A4 harboring human P450 oxidoreductase and b5 assessed as decrease in enzyme activity preincubated for 30 mins by LC-MS/MS analysis
Cytochrome P450 3A4, sequence (P08684 whole entry): as above
How it was run: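 Recombinant CYP3A4 with POR and cytochrome b5 was preincubated with inhibitor at 0.050 µM, with or without NADPH (1.3 mM), for 30 min at 37°C (N=2). The mixture was then diluted 10-fold into the probe substrate (about KM) at 37°C and analysed for metabolite. Results are percent decrease in activity versus control.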

Cytochrome P450 1A2 = Cytochrome P450 1A2 (Homo sapiens, UniProt P05177); experiment: Reversible inhibition of human CYP1A2 phenacetin O-deethylase activity
Cytochrome P450 1A2, sequence (P05177 whole entry, canonical isoform): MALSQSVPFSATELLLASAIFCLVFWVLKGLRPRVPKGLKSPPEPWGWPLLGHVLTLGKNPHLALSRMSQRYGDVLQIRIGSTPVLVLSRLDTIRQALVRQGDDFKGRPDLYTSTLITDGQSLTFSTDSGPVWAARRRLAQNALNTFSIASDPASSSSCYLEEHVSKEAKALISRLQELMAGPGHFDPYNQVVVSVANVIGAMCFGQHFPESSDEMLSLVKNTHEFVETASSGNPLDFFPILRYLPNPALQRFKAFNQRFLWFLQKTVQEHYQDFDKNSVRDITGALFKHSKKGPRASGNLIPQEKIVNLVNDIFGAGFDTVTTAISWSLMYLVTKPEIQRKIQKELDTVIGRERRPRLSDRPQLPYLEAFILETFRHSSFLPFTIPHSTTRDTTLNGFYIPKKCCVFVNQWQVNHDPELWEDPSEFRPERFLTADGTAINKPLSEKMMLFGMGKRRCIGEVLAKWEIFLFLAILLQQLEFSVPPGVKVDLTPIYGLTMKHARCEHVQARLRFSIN
How it was run: (§2)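 Reversible IC50 with pooled HLM or recombinant CYP3A7 (with POR and b5), protein 0.010–0.10 mg/ml depending on isoform. Probe substrate at its experimentally derived KM. Metabolite formation measured by LC/MS/MS. IC50 determinations run in duplicate.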

Cytochrome P450 2C9 = Cytochrome P450 2C9 (Homo sapiens, UniProt P11712); experiment: Reversible inhibition of human CYP2C9 diclofenac 4'-hydroxylase activity; how it was run: as §2
Cytochrome P450 2C9, sequence (P11712 whole entry): as the sequence (P11712 whole entry) above

Cytochrome P450 2C19 = Cytochrome P450 2C19 (Homo sapiens, UniProt P33261); experiment: Reversible inhibition of human CYP2C19 S-mephenytoin 4'-hydroxylase activity; how it was run: as §2
Cytochrome P450 2C19, sequence (P33261 whole entry): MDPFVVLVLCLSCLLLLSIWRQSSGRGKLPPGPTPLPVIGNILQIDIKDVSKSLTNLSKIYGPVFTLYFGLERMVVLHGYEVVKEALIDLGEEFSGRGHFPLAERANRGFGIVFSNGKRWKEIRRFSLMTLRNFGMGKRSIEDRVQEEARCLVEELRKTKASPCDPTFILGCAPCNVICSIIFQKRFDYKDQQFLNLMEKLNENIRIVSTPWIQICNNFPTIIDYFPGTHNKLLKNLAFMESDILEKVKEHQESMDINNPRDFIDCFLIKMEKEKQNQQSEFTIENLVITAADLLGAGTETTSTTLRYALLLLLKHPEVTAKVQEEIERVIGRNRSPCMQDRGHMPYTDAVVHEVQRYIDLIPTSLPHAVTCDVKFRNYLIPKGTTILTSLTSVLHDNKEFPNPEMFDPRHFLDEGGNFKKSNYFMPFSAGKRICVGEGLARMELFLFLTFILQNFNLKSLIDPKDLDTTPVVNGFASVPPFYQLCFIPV

Cytochrome P450 2D6 = Cytochrome P450 2D6 (Homo sapiens, UniProt P10635); experiment: Reversible inhibition of human CYP2D6 dextromethorphan O-demethylase activity
Cytochrome P450 2D6, sequence (P10635 whole entry): as the sequence (P10635 whole entry) above

CYP3A [1] = target: T1, CYP3A (Homo sapiens, UniProt P08684+P20815+P24462+Q9HB55); experiment: Reversible inhibition of human CYP3A felodipine oxidase activity; settings: probe felodipine (oxidation); how it was run: as §2
CYP3A [2] = target: T1, CYP3A; experiment: Reversible inhibition of human CYP3A midazolam 1'-hydroxylase activity; settings: probe midazolam (1'-hydroxylation); how it was run: as §2
Cytochrome P450 3A5 [3] = target: T2, Cytochrome P450 3A5 (Homo sapiens, UniProt P20815); experiment: Reversible inhibition of midazolam 1'-hydroxylase activity of human recombinant CYP3A5 harboring human P450 oxidoreductase and b5
T2 sequence (P20815 whole entry): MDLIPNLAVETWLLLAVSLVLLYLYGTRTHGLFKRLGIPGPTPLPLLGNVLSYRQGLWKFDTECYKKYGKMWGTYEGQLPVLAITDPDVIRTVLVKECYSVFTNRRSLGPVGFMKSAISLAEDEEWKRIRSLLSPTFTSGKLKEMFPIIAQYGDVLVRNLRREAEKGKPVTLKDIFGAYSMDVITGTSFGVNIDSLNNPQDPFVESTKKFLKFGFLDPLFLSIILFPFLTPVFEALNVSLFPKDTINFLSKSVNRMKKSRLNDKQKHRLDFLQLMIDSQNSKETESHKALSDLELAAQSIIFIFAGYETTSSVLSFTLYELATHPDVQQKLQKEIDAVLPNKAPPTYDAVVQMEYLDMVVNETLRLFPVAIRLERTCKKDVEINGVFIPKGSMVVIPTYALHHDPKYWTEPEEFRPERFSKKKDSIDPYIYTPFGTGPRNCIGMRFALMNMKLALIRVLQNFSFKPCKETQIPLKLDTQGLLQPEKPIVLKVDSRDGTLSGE
How it was run: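 Recombinant CYP3A5 expressed in baculovirus, with P450 oxidoreductase and cytochrome b5 (P450:POR:b5 1:13:7). Enzyme at 0.010 mg/ml for midazolam 1'-hydroxylase and 0.020 mg/ml for testosterone 6β-hydroxylase. Each substrate at its experimentally derived KM. IC50 determined in duplicate.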

CYP2B6 = CYP2B6 (Homo sapiens, UniProt P20813); experiment: Time dependent inhibition of human CYP2B6 bupropion hydroxylase activity assessed as decrease in enzyme activity at 100 uM preincubated for 30 mins by IC25-shift assay; settings: probe bupropion (hydroxylation); how it was run: as §1
CYP2B6, sequence (P20813 whole entry): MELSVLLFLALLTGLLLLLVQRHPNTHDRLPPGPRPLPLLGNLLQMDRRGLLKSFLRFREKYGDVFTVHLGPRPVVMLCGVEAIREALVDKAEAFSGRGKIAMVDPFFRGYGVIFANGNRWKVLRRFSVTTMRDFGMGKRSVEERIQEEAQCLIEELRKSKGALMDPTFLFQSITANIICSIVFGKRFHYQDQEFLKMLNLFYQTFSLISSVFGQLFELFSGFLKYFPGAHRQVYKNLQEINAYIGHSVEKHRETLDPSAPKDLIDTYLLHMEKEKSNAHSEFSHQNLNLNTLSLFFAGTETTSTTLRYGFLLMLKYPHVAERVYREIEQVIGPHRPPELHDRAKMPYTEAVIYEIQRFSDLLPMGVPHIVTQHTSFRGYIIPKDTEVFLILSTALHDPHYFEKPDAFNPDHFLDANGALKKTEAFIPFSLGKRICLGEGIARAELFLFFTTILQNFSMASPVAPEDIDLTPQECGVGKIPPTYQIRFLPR

CYP2C8 = CYP2C8 (Homo sapiens, UniProt P10632); experiment: Time dependent inhibition of human CYP2C8 paclitaxel 6alpha-hydroxylase activity assessed as decrease in enzyme activity at 100 uM preincubated for 30 mins by IC25-shift assay; settings: probe paclitaxel (6alpha-hydroxylation); how it was run: as §1
CYP2C8, sequence (P10632 whole entry): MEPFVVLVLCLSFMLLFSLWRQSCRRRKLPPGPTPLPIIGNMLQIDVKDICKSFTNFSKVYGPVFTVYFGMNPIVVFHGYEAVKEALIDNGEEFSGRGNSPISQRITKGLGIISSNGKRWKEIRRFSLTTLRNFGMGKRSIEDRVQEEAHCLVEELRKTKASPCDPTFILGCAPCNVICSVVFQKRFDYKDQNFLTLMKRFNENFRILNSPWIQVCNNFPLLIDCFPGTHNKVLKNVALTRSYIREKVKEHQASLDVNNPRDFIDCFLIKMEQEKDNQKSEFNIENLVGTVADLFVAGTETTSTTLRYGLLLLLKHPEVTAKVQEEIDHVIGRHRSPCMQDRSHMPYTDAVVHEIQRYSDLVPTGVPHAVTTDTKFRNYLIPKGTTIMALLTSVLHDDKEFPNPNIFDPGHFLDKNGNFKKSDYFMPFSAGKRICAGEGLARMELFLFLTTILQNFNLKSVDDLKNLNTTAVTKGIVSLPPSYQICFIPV

Cytochrome P450 3A5 [4] = target: T2, Cytochrome P450 3A5; experiment: Inhibition of testosterone 6beta-hydroxylase activity of human recombinant CYP3A5 in presence of human P450 oxidoreductase and b5 assessed as decrease in enzyme activity preincubated for 30 mins by LC-MS/MS analysis
How it was run: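 rCYP3A5 with POR and b5 (0.010 mg/ml for midazolam, 0.020 mg/ml for testosterone) preincubated 30 min at 37°C with 2 µM inhibitor, ±NADPH (1.3 mM), N=2. Mixture then diluted 10-fold into probe substrate at ~KM at 37°C. Activity expressed as percent of control remaining, reported as decrease in activity.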

Cytochrome P450 3A5 [5] = target: T2, Cytochrome P450 3A5; experiment: Drug metabolism assessed as human recombinant CYP3A5 in presence of human P450 oxidoreductase and b5-mediated (4-(1-methyl-4-((S)-3-(piperidin-1-yl)pyrrolidin-1-yl)-1H-pyrazolo[3,4-d]pyrimidin-3-yl)-5-p-tolyl-1H-pyrazol-1-yl)methanol formation at 10 uM by HPLC-MS analysis in presence of NADPH; settings: recombinant enzyme
How it was run: (§3)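 Recombinant CYP3A4 or CYP3A5 (50 pmol/ml final) added, without preincubation, to 10 µM CYP3cide with NADPH (final 1 mM) in 100 mM phosphate pH 7.4. Trapping incubations also held 200 µM KCN or 5 mM GSH (final). Incubated 1 h at 37°C, quenched with acetonitrile, dried, reconstituted. Metabolites analysed by LC/Orbitrap ESI-MS.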

Cytochrome P450 3A5 [6] = target: T2, Cytochrome P450 3A5; experiment: Drug metabolism assessed as human recombinant CYP3A5 in presence of human P450 oxidoreductase and b5-mediated 1-((3S)-1-(1-methyl-3-(1-methyl-5-p-tolyl-1H-pyrazol-4-yl)-1H-pyrazolo[3,4-d]pyrimidin-4-yl)pyrrolidin-3-yl)-2,3,4,5-tetrahydropyridinium formation at 10 uM by HPLC-MS analysis in presence of NADPH; settings: recombinant enzyme; how it was run: as §3
CYP3A5*3/*3 = experiment: Inhibition of CYP3A5*3/*3 in human liver microsomes assessed as midazolam 1'-hydroxylase activity at 0.56 uM after 10 mins; settings: liver microsomes (CYP3A5*3/*3 genotype), probe midazolam (1'-hydroxylation)
How it was run: (§4)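 Genotyped individual HLMs (0.1 mg/ml) preincubated at 37°C with CYP3cide (0–1.3 μM; 10 min in the two-donor study, 5 min in the 30-donor study), with or without 1.3 mM NADPH (N=3). Mixture diluted 20-fold into 23 μM midazolam for 6 min. 1'-OH-midazolam measured. Readout: % of vehicle/no-NADPH control activity.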

CYP3A5*1/*1 = experiment: Inhibition of CYP3A5*1/*1 in human liver microsomes assessed as midazolam 1'-hydroxylase activity at 0.56 uM after 10 mins; settings: liver microsomes (CYP3A5*1/*1 genotype), probe midazolam (1'-hydroxylation); how it was run: as §4
[7] = Inhibition of CYP3A5*3/*3 in 5 mg/ml of human liver microsomes assessed as midazolam 1'-hydroxylase activity at 13 uM after 10 mins
[8] = Fraction unbound in human liver microsomes at 0.8 mg/ml
CYP3A5*1/*3 = experiment: Time dependent inhibition of CYP3A5*1/*3 in human liver microsomes assessed as midazolam 1'-hydroxylase activity at 0.56 uM after 10 mins by dilution method; settings: human liver microsomes (CYP3A5*1/*3 genotype), probe midazolam (1'-hydroxylation)

SMILES: Cc1ccc(-c2c(-c3nn(C)c4ncnc(N5CC[C@H](N6CCCCC6)C5)c34)cnn2C)cc1
- inhibition at 30 min, 100 µM (CYP2C9): 5.4%
- inhibition at 30 min, 100 µM (CYP2D6): 6%
- inhibition at 30 min, 0.05 µM (CYP3A4): 87%
- Ki (Cytochrome P450 3A4): 120 nM
- IC50 (Cytochrome P450 1A2): 43 µM
- IC50 (Cytochrome P450 2C9): > 100 µM
- IC50 (Cytochrome P450 2C19): 77 µM
- IC50 (Cytochrome P450 2D6): 71 µM
- IC50 (CYP3A [1]): 160 nM
- IC50 (CYP3A [2]): 330 nM
- IC50 (Cytochrome P450 3A5 [3]): 17 µM
- inhibition at 30 min, 100 µM (CYP2B6): 2.4%
- inhibition at 30 min, 100 µM (CYP2C8): 13%
- Ki (Cytochrome P450 3A5 [4]): 1200 nM
- Drug metabolism (Cytochrome P450 3A5 [5]): metabolite_detected
- Drug metabolism (Cytochrome P450 3A5 [6]): metabolite_detected
- inhibition at 10 min, 0.56 µM (CYP3A5*3/*3): > 85%
- inhibition at 10 min, 0.56 µM (CYP3A5*1/*1): 23%
- inhibition (INH) [7]: Active
- fraction unbound [8]: 0.56
- inhibition at 10 min, 0.56 µM (CYP3A5*1/*3): 0.4%
